The sample as a whole holds a higher share of hits than the screen did.
PostGolgi yeast – growth inhibition of a yeast mutant, post-Golgi transport screen. post-Golgi transport phenotypic cell assay. inhibition, % at 10 µM. hit rate 0.9% among 98,000. AID 739;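 further: yeast cells grown in 1536-well plates; yeast grown about 18 h at 30C before absorbance read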
BB579 growth dn – yeast BB579 growth reduction in restrictive medium | S. cerevisiae BB579 growth, OD615, 48 h | inhibition, % at 10 µM | hit rate 0.51% among 140,000 | AID 804;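 active means inhibition above a set limit, 3 SD over the mean compound inhibition, cut at about 44% in these data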
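Detection: OD615 turbidity measurement; Material: Saccharomyces cerevisiae DeaD strain BB579, replicative lifespan model yeast; Timing: 48 h exposure, 30 °C; Doses: single 10 µM dose; Medium: CSMM-D restrictive synthetic medium containing dextrose (glucose); Controls: amphotericin B at 10 µg/mL as positive control.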
PostGolgi ctrl – yeast control strain growth, post-Golgi counter-screen; inhibition, % at 10 µM; hit rate 5% among 98,000; AID 738; efflux-deficient yeast background strain, growth absorbance A615, 16 h
Yeast life ext – yeast lifespan extension | S. cerevisiae growth with nicotinamide, OD615; deaD strain in restrictive glucose medium | inhibition of the nicotinamide effect, % at 10 µM | hit rate 0.68% among 130,000 | AID 775;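 active means inhibition above a set limit, placed 3 SD over the median of all compounds, cut at about 26% in these data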;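 further: 0% = nicotinamide-treated wells and 100% = cells grown without nicotinamide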
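System: DeaD-strain S. cerevisiae / Buffer or medium: CSMM-D, restrictive glucose (dextrose) synthetic minimal medium / Probe or stimulus: nicotinamide, 1.5 mM, co-present with compound / Compound: one concentration, 10 µM, DMSO 0.25% / Incubation: 48 h compound exposure at 30 °C, humidified / Technique: optical density (absorbance) at 615 nm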
An asterisk follows results filed as active; · = no result shown. Unless noted, no stated cut-off is given here; in the data, active means inhibition above about 30%; inactive means the rest.

SMILES	PostGolgi yeast	BB579 growth dn	PostGolgi ctrl	Yeast life ext
COC(=O)CNc1nc(-c2cccnc2)nc2ccccc12	0	-23	12	-11
CCOC(=O)/C(C#N)=C1/C=Nc2ccccc2N1	-3	-29	41*	-23
Cc1ccc(-n2c([O-])nc(-[n+]3ccccc3)c2C=O)cc1	-5	-35	9	-9
Cc1cc(N)n(-c2nc(-c3cccnc3)nc3ccccc23)n1	-4	-27	13	-9
COc1cc(CCC(=O)OCC(=O)Nc2c(C)cccc2C(C)C)cc(OC)c1OC	·	-20	·	2
CCN(CC)S(=O)(=O)c1cccc(C(=O)N/N=C/c2ccc(O)c(O)c2O)c1	·	16	·	-8
COC(=O)c1cc(OC)c(OC)cc1NC(=O)CSc1ccccc1	-1	-19	43*	-7
Cc1nnc(NCc2ccncc2)c2ccccc12	27	-14	0	-6
COc1ccc(C)cc1NC(=O)CN1CCN(S(=O)(=O)c2ccc(F)cc2)CC1	2	-40	31*	-22
Cc1cccc(NS(=O)(=O)c2cc(C(=O)N3CCCC3)ccc2Cl)c1	·	-20	·	1
Clc1ccc(OCCN2CCN(c3ncnc4sccc34)CC2)cc1	-11	-37	33*	0
Cc1nn(-c2ccccc2)c2c1C(c1ccncc1)C(C#N)=C(N)O2 (configuration not stated)	9	-13	32*	3
O=[N+]([O-])c1ccc(/C=N/NC(=S)Nc2ccccc2C(F)(F)F)o1	·	28	·	-1
COc1ccc(OC)c(S(=O)(=O)Nc2ccc(O)c(Sc3ncn[nH]3)c2)c1	-5	-23	43*	-13
Cc1ccc(C(=O)c2c(NC(=O)c3cccnc3)sc3c2CCCC3)cc1	-10	-36	33*	-7
O=C(Nc1ccc(Cn2cccn2)cc1)c1ccc(COc2ccccc2Br)cc1	-8	-27	32*	-7
COc1ccc(/C=N/NC(=O)c2cc(-c3ccccc3OC(C)C)nc3ccccc23)cc1CN1CCOCC1	·	0	·	0
C/C(=N\NC(=O)c1ccccc1O)C1C(=O)c2ccccc2C1=O	-1	-49	9	98*
O=C(CCn1c(=O)c2ccccc2n(CC(=O)NC2CCCC2)c1=O)NCCc1ccc(Cl)cc1	0	-11	9	-22
COc1ccccc1OCCN1CSC(=S)N(C)C1	·	53*	·	14
Cc1ccc(C(=O)OCc2cn3ccccc3n2)cc1	0	-7	-3	-13
CCOC(=O)c1[nH]c2ccc(OC)cc2c1NC(=O)CCN1CCc2ccccc2C1	8	-35	32*	-18
CC(=O)NC(c1cccs1)c1cc([N+](=O)[O-])c2cccnc2c1O (configuration not stated)	·	80*	·	-4
O=C1CC(c2cc(Br)ccc2F)c2cc3c(cc2N1)CCC3 (configuration not stated)	2	-27	35*	-19
COc1ccccc1Nc1nc(N)nc(CSc2ncccn2)n1	-4	-21	32*	-5
SMILES	PostGolgi yeast	BB579 growth dn	PostGolgi ctrl	Yeast life ext
COC(=O)c1sc2ncn(-n3c(C)ccc3C)c(=O)c2c1C	-4	-73	7	85*
O=C(NCc1ccc(F)cc1)C1(c2cccs2)CCOCC1	·	1	·	2
Cc1nc2sc(C(c3cccc(F)c3)N3CCC(C)CC3)c(O)n2n1 (configuration not stated)	10	-21	31*	1
CCOC(=O)c1oc2cc(O)c(CC)cc2c(=O)c1-c1ccc2c(c1)OCCO2	-6	-36	30*	-5
COC(=O)CN(c1ccc(F)cc1)S(=O)(=O)c1ccc2c(c1)OCCO2	3	-19	5	6
O=c1c2c3c(sc2n2cnnc2n1CCc1ccccc1)CCCC3	5	-56	26	-11
CC[C@@H](NS(=O)(=O)c1ccc(C)cc1)C(=O)Oc1ccc2c3c(c(=O)oc2c1)CCC3	·	-32	·	1
Cc1nc(SCC(=O)c2ccc(F)cc2)n[nH]1	-2	-4	-2	-6
COc1cc(C)ccc1OCCOc1ccccc1Cl	-16	-32	5	-10
CCC1SC(=NC(=O)c2ccc(Cl)c(Cl)c2)NC1=O (configuration not stated)	-3	-21	35*	-6
COc1ccc(OC)c(-n2c(SCC(=O)N3CCc4ccccc43)nc3c(c2=O)SCC3)c1	9	-29	41*	-4
Oc1ccc(/C=N/N=C(c2ccccc2)c2ccccc2)c(O)c1O	·	90*	·	-13
Cc1cccc(N2CCN(CC(=O)Nc3ccccc3[N+](=O)[O-])CC2)c1C	-1	-15	32*	-12
O=[N+]([O-])c1cc(S(=O)(=O)N2CCCCCC2)ccc1F	·	-7	·	66*

Bioassay records from PubChem BioAssay.
